Assay results gathered from unrelated publications.
Each line is one published result; the experiments were not run side by side.
PIK3CG: Phosphatidylinositol 4,5-bisphosphate 3-kinase catalytic subunit gamma isoform (PIK3CG, Homo sapiens, UniProt P48736)
PTGS2: Prostaglandin G/H synthase 2 (PTGS2, Homo sapiens, UniProt P35354)
Inositol-tetrakisphosphate 1-kinase: Inositol-tetrakisphosphate 1-kinase (Homo sapiens, UniProt Q13572)
CHRM3: Muscarinic acetylcholine receptor M3 (CHRM3, Homo sapiens, UniProt P20309)

C=CCN1C(=O)C(=Nc2cccc(C)c2)c2ccccc21
IC50 (PIK3CG; enzyme activity, inhibitor, ADP detection): 0.0243 µM

COc1nc2ccc(Br)cc2cc1[C@@H](c1ccccc1)[C@@](O)(CCN(C)C)c1cccc2ccccc12
IC50 (Retinal dehydrogenase 2 (ALDH1A2, Homo sapiens, UniProt O94788); enzyme activity, inhibitor, fluorescence; 15 min, pH 7.5): < 10 µM

NS(=O)(=O)c1ccc(-n2nc(C(=O)NN=Cc3ccccc3O)cc2-c2ccccc2)cc1
IC50 (PTGS2; enzyme activity, inhibitor): 1.55 µM

O=C1C(=Nc2ccccc2I)c2ccccc2N1Cc1ccc([N+](=O)[O-])cc1
IC50 (PIK3CG; enzyme activity, inhibitor, ADP detection): 0.00152 µM

Nc1ncnc2c1ncn2C1CCCO1 (stereo not drawn)
IC50 (Inositol-tetrakisphosphate 1-kinase; enzyme activity, inhibitor): 1 µM

O=C(CCc1ccc(Cl)cc1)N1C(=O)C(=Nc2ccc(Cl)cc2Br)c2ccccc21
IC50 (PIK3CG; enzyme activity, inhibitor, ADP detection): 0.00965 µM

CN(C)C(=O)c1cc2cnc(Nc3ccc(-c4cccc5c(=O)cc(N6CCOCC6)oc45)cn3)nc2n1C1CCCC1
IC50 (PIK3CG; enzyme activity, inhibitor, radiometric): > 10 µM

Cc1cccc(N=C2C(=O)N(Cc3ccc(Br)cc3)c3ccccc32)c1
IC50 (PIK3CG; enzyme activity, inhibitor, ADP detection): 0.0098 µM

CC(C)NC(=O)COc1cccc(-c2nc(Nc3ccc4[nH]ncc4c3)c3ccccc3n2)c1
IC50 (UDP-glucuronosyltransferase 1A1 (UGT1A1, Homo sapiens, UniProt P22309); enzyme activity, inhibitor): 0.0609 µM

CCc1ccc(N=C2C(=O)Nc3ccccc32)cc1
IC50 (PIK3CG; enzyme activity, inhibitor, ADP detection): 0.0934 µM

Nc1ncnc2c1ncn2C1CCCC1
IC50 (Inositol-tetrakisphosphate 1-kinase; enzyme activity, inhibitor, ADP detection): 0.078 µM

O=C(CCNC(=O)CNC(=O)CC(c1ccccc1)(c1ccccc1)c1ccccc1)NC[C@H]1CCCN(Cc2ccc(F)cc2)C1
IC50 (CHRM3; ligand displacement, radioligand; cell membranes): 0.4 µM

Nc1ncnc2c1ncn2[C@@H]1O[C@H](CO)[C@@H](O)[C@@H]1F
IC50 (Inositol-tetrakisphosphate 1-kinase; enzyme activity, inhibitor, ADP detection): 3.7 µM

COc1cc(NC(=O)c2cnn(-c3ccc([N+](=O)[O-])cc3)c2C(F)(F)F)cc(OC)c1OC
IC50 (PTGS2; enzyme activity, inhibitor): 4.82 µM

O=C(CCNC(=O)CNC(=O)CC(c1ccccc1)(c1ccccc1)c1ccccc1)NC[C@@H]1CCCN(Cc2cccnc2F)C1
IC50 (CHRM3; ligand displacement, radioligand; cell membranes): 3.8 µM

FC(F)(F)CN1CC(n2cc(Oc3ccn4nc(Cl)cc4n3)cn2)C1
IC50 (Very long chain fatty acid elongase 7 (Homo sapiens, UniProt A1L3X0); enzyme activity, inhibitor): > 99 µM

CN(C)C(=O)c1cc2cnc(Nc3cc(C(F)(F)F)c(-c4cccc5c(=O)cc(N6CCOCC6)oc45)cn3)nc2n1C1CCCC1
IC50 (PIK3CG; enzyme activity, inhibitor, radiometric): > 10 µM

c1ccc(COc2[nH]cnc3ncnc2-3)cc1
IC50 (Inositol-tetrakisphosphate 1-kinase; enzyme activity, inhibitor, ADP detection): 2.9 µM

O=C1C(=Nc2ccc(Cl)cc2)c2ccccc2N1Cc1ccc([N+](=O)[O-])cc1
IC50 (PIK3CG; enzyme activity, inhibitor, ADP detection): 0.0012 µM

NS(=O)(=O)c1ccc(-n2nc(-c3nnc(CCl)o3)cc2-c2ccccc2)cc1
IC50 (PTGS2; enzyme activity, inhibitor): 2.64 µM

CN(C)C(=O)c1cc2cnc(Nc3cccc(-c4cccc5c(=O)cc(N6CCOCC6)oc45)c3)nc2n1C1CCCC1
IC50 (PIK3CG; enzyme activity, inhibitor, radiometric): 6.04 µM

NS(=O)(=O)c1ccc(-n2nc(C(=O)NN3C(=O)CCC3=O)cc2-c2ccccc2)cc1
IC50 (PTGS2; enzyme activity, inhibitor): 3.63 µM

COc1ccc(-c2cc(=O)c3ccc(Nc4ncc5cc(C(=O)N(C)C)n(C6CCCC6)c5n4)cc3o2)cc1
IC50 (PIK3CG; enzyme activity, inhibitor, radiometric): 6.03 µM

Nc1ncnc2c1ncn2[C@@H]1O[C@H](CO)C[C@H]1O
IC50 (Inositol-tetrakisphosphate 1-kinase; enzyme activity, inhibitor, ADP detection): 2.4 µM

Cc1cccc(N=C2C(=O)N(Cc3cccc(Cl)c3)c3ccccc32)c1
IC50 (PIK3CG; enzyme activity, inhibitor, ADP detection): 0.00096 µM

CN(C)C(=O)c1cc2cnc(Nc3ccc(-c4cccc5c(=O)cc(N6CCNCC6)oc45)cc3)nc2n1C1CCCC1
IC50 (PIK3CG; enzyme activity, inhibitor, radiometric): > 10 µM

COc1ccc(C=NNC(=O)c2cc(-c3ccccc3)n(-c3ccc(S(N)(=O)=O)cc3)n2)cc1OC
IC50 (PTGS2; enzyme activity, inhibitor): 4.61 µM

CN(C)C(=O)c1cc2cnc(Nc3ccc(-c4cccc5c(=O)cc(N6CCOCC6)oc45)c(F)c3)nc2n1C1CCCC1
IC50 (PIK3CG; enzyme activity, inhibitor, radiometric): > 10 µM

O=C1C(=Nc2ccc(Cl)cc2Br)c2ccccc2N1Cc1ccc([N+](=O)[O-])cc1
IC50 (PIK3CG; enzyme activity, inhibitor, ADP detection): 0.00289 µM

CN(C)C(=O)c1cc2cnc(Nc3cc(C(F)(F)F)c(-c4ccc5c(=O)cc(N6CCOCC6)oc5c4)cn3)nc2n1C1CCCC1
IC50 (PIK3CG; enzyme activity, inhibitor, radiometric): > 10 µM

Nc1ncnc2c1cnn2C1CCCCC1
IC50 (Inositol-tetrakisphosphate 1-kinase; enzyme activity, inhibitor, ADP detection): 0.44 µM

CN(C)C(=O)c1cc2cnc(Nc3cncc(-c4cccc5c(=O)cc(N6CCOCC6)oc45)c3)nc2n1C1CCCC1
IC50 (PIK3CG; enzyme activity, inhibitor, radiometric): 6.11 µM

C=CC(=O)N1CCN(c2nc(=O)n(-c3c(C)ccnc3C(C)C)c3nc(-c4c(O)cccc4F)c(F)cc23)[C@@H](C)C1
IC50 (GTPase NRas (NRAS, Homo sapiens, UniProt P01111, C181S/C186S/G12C); enzyme activity, inhibitor): 0.0572 µM
